Measurements: ChEMBL document CHEMBL3352196, “Synthesis, structural characterization and effect on human granulocyte intracellular cAMP levels of abscisic acid analogs” (Bioorg Med Chem, 2015)
Activity calls are given as the source filed them. No cut-off for these calls is given here.

Assays:
[1] = species: Homo sapiens; assay: Inhibition of 1 uM ABA-induced Increase in intracellular cAMP level in human granulocytes at 50 uM incubated for 1 min at 25 degC; type: functional, cell-based
Procedure, shortened: (§1)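 Cells were rested overnight, then resuspended at 1.5 × 10⁷/ml in HBSS containing Ca and Mg. After a 5 min preincubation at 25 °C with Ro-20-1724 (PDE inhibitor), aliquots received ABA with or without analog for 1 min at 25 °C; untreated cells were the control. Cold perchloric acid ended the reaction; lysate was spun, neutralized with K2CO3 to pH 7.5, and cleared of KClO4. cAMP was measured by [³H]-cAMP radioimmunoassay and given as increase over control.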

[2] = species: Homo sapiens; assay: Increase in intracellular cAMP level in human granulocytes at 1 to 50 uM incubated for 1 min at 25 degC; type: functional, cell-based
Procedure, shortened: (§2)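 Human granulocytes were rested overnight after purification, pelleted at 200×g for 5 min, and resuspended at 1.5 × 10⁷/ml in HBSS with Ca and Mg. Cells were preincubated 5 min at 25 °C with the PDE inhibitor Ro-20-1724, then given analog alone for 1 min at 25 °C. Perchloric acid at 4 °C stopped the reaction, and supernatant was neutralized to pH 7.5 with K2CO3. cAMP was read by [³H]-cAMP competitive radioimmunoassay and reported relative to untreated cells.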

[3] = biological target: T1, LanC-like protein 2 (Homo sapiens, UniProt Q9NS86); assay: Inhibition of ABA binding to LANCL2 (unknown origin)
T1 sequence (Q9NS86 whole entry): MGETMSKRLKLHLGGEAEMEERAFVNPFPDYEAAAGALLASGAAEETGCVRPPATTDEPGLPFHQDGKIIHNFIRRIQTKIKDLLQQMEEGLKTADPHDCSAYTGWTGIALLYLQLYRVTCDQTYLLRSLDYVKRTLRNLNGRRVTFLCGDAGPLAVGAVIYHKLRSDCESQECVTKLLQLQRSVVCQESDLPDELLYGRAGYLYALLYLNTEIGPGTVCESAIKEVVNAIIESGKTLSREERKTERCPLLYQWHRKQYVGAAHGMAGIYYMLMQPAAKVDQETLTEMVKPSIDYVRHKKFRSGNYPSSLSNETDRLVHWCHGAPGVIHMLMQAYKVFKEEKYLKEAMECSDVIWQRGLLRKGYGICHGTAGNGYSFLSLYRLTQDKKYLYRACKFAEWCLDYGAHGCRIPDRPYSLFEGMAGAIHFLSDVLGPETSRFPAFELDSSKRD

[4] = Inhibition of 1 uM ABA-induced Increase in intracellular cAMP level in human granulocytes incubated for 1 min at 25 degC; type: functional, cell-based; procedure, shortened: as §1
[5] = species: Homo sapiens; assay: Increase in intracellular cAMP level in human granulocytes at 1 to 10 uM incubated for 1 min at 25 degC; type: functional, cell-based; procedure, shortened: as §2
[6] = species: Homo sapiens; assay: Increase in intracellular cAMP level in human granulocytes at 50 uM incubated for 1 min at 25 degC; type: functional, cell-based; procedure, shortened: as §2
[7] = species: Homo sapiens; assay: (§3) Increase in intracellular cAMP level in human granulocytes at 1 uM incubated for 1 min at 25 degC; type: functional; procedure, shortened: as §2
[8] = species: Homo sapiens; assay: Potentiation of 1 uM ABA-induced Increase in intracellular cAMP level in human granulocytes at 50 uM incubated for 1 min at 25 degC; type: functional, cell-based; procedure, shortened: as §1
[9] = species: Homo sapiens; assay: Inhibition of 1 uM ABA-induced Increase in intracellular cAMP level in human granulocytes at 1 to 10 uM incubated for 1 min at 25 degC; type: functional, cell-based; procedure, shortened: as §1
[10] = as §3; type: functional; procedure, shortened: as §2

Row | Compound | inhibition [1] | Activity [2] | other results
1 | COC(=O)/C=C(C)\C=C\c1c(C)cc(OC(C)=O)c(C)c1C | inactive | inactive | 
2 | CC(=C/C(=O)O)/C=C/C1(O)C(C)(C)CC(=O)C2OC21C (racemic) | Active |  | IC50 [3]: 6.56 nM; IC50 [4]: 0.7 nM
3 | CC(=O)/C=C/C12OC1(C)CCCC2(C)C (racemic) | inactive |  | Activity [5]: inactive; Activity [6]: Active
4 | CC(=O)OC1C=C(C)C(O)(/C=C/C(C)=C\C(=O)O)C(C)(C)C1 (racemic) |  | Active | 
5 | CC1=CC(=O)CC(C)(C)C1(O)/C=C/C(C)=C\C(=O)Nc1ccc(N)cc1 (racemic) | inactive | inactive | 
6 | CC1=CC(=O)CC(C)(C)C1(O)/C=C/C(C)=C\C(=O)Nc1ccccc1 (racemic) |  | Active | Activity [7]: Active
7 | CC1=CC(=O)CC(C)(C)C1(O)/C=C/C(C)=C\C(=O)OC(C)(C)C (racemic) |  | Active | Activity [8]: inactive
8 | CC1=CC(=O)CC(C)(C)C1(O)/C=C/C(C)=C\C(=O)OCC(=O)OC(C)(C)C (racemic) |  |  | Activity [5]: Active; Activity [7]: Active
9 | CC1=CC(=O)CC(C)(C)C1(O)/C=C/C(C)=C\C(=O)OCC(=O)OCC(=O)O (racemic) | Active |  | inhibition [9]: inactive; Activity [6]: inactive
10 | CC1=CC(=O)CC(C)(C)C1(O)/C=C/C(C)=C\CO (racemic) |  | Active | 
11 | CC1=CC(=O)O/C1=C\C1(O)C(C)=CC(=O)CC1(C)C (racemic) |  | Active | 
12 | CC1=CC(O)CC(C)(C)C1(O)/C=C/C(C)=C\C(=O)O (racemic) |  | Active | 
13 | CC1=CC(O)CC(C)(C)C1(O)/C=C/C(C)=C\C(=O)OCC(=O)OC(C)(C)C (racemic) | inactive | inactive | 
14 | CC1=CC(O)CC(C)(C)C1(O)/C=C/C(C)=C\CO (racemic) |  | Active | 
15 | CCN(CC)C(=O)/C=C(C)\C=C\C1(O)C(C)=CC(=O)CC1(C)C (racemic) |  | Active | 
16 | COC(=O)/C=C(C)\C=C\C1(O)C(C)=CC(=O)CC1(C)C (racemic) |  | Active | Activity [8]: Active
17 | COC(=O)/C=C(C)\C=C\C1(O)C(C)=CC(O)CC1(C)C (racemic) | inactive | inactive | 
18 | COc1ccc(NC(=O)/C=C(C)\C=C\C2(O)C(C)=CC(=O)CC2(C)C)cc1 (racemic) |  | Active | Activity [7]: Active
19 | CC1=CC(=O)CC(C)(C)[C@@]1(O)/C=C/C(C)=C\C(=O)O (racemic) [(+)-ABSCISIC ACID] |  |  | Activity [10]: 35%
